Bioassay records deposited in PubChem by Johns Hopkins Ion Channel Center.
This is a sample that favours compounds with a hit; in the whole collection about 2.9% have one here.
Kir21 inh – blocks the mouse Kir2.1 inward-rectifier potassium channel. AID 1672. 310,000 tested, 0.85% active. P35561. B-score at 10 µM. HEK293-Kir2.1, FluxOR thallium flux fluorescence; stronger effect = lower value;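 active = fluorescence ratio B-score at or below minus 3 SD of library scores, with starting-brightness B-score within 2 SD, cut at about -4.2 in these data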;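 note: channel flux triggered by added potassium and thallium sulfate stimulus; B-score of peak minus minimum fluorescence over baseline after thallium stimulus; more negative B-score means stronger Kir2.1 block with less thallium influx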
Target sequence (P35561 whole entry, looked up): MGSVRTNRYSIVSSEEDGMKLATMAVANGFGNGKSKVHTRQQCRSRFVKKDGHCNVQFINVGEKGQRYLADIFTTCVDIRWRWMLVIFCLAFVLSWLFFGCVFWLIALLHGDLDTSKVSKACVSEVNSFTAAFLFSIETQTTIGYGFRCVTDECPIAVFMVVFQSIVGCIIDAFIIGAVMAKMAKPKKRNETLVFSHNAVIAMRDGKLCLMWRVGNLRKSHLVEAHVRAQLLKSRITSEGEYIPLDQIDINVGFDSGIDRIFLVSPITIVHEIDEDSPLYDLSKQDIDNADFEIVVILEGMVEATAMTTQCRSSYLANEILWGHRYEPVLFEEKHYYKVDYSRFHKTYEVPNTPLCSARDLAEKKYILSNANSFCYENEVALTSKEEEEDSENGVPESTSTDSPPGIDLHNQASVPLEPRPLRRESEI
TRPC4 inh – TRPC4 (mouse) channel inhibition; Q9QUQ5; 300,000 tested, 0.39% active; HEK293 TRPC4beta/mu-opioid, DAMGO-evoked Fluo4 calcium flux; stronger effect = lower value; AID 2247; B-score at 10 µM;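 active = B-score over 3 SD under the library average, no early fluorescence shift, positive overall ratio signal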
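Assay system: HEK293 cells with stable TRPC4beta plus mu-opioid receptor expression; Probe or stimulus: DAMGO in two steps, submaximal then maximal; Dosing: single-point compound dosing; Measured by: Fluo4 calcium-dye fluorescence, kinetic read; Read-out basis: B score from integrated Fluo4 fluorescence ratio.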
TRPC6 inhibitor – inhibitors of mouse TRPC6 channel. Q61143. HEK293-TRPC6, membrane potential dye, ACh-evoked depolarization; stronger effect = lower value. B-score at 10 µM. 310,000 tested, 1.1% active;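 active = B-score under library mean minus 3 SD, initial fluorescence not abnormally high, positive integrated signal ratio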;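 note: B-score derived from integrated fluorescence ratio over the kinetic read; more negative B-score means stronger inhibition of depolarization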
TRPC4 potent – TRPC4 (mouse) allosteric potentiation. B-score at 10 µM. AID 2227. HEK293 TRPC4beta/mu-opioid, DAMGO EC20, Fluo-4 Ca2+ flux; stronger effect = higher value. 310,000 tested, 0.42% active. Q9QUQ5;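 active = B-score of calcium response area above 5 SD of library B-scores, with initial fluorescence ratio within 5 SD of library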;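 note: B-score of integrated fluorescence ratio over time as area under calcium response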
TRPC4 act – opens the mouse TRPC4 cation channel; AID 2237; HEK293 TRPC4beta/mu-opioid, Fluo4 calcium fluorescence; stronger effect = higher value; 310,000 tested, 0.49% active; Q9QUQ5; B-score at 10 µM;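 active = B-score above 5 SD of library B-scores, and initial fluorescence ratio not above library mean plus 5 SD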;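 note: positive B-score marks a calcium rise read as TRPC4 activation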
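Assay system: HEK293 cells stably co-expressing mouse TRPC4beta and mu-opioid receptor / Timing: Fluo4 dye loading 45 min at room temperature, 110 s recording / Signal: Fluo4 calcium-sensitive dye fluorescence, kinetic, 1 Hz baseline / Read-out: integrated baseline-normalised fluorescence ratio, converted to per-well B score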
TRPC6 act – activators of mouse TRPC6 channel. Q61143. HEK293-TRPC6 membrane potential dye fluorescence; stronger effect = higher value. B-score at 10 µM. 310,000 tested, 0.13% active. AID 2550;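 active = B-score of the integrated fluorescence ratio above library mean plus 3 SD, and starting fluorescence ratio within library mean plus 5 SD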;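 note: higher score means more depolarization so channel activation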
HEK293 MPD ctr – counter-screen for TRPC6 modulators: effect in parental HEK293 cells; membrane potential dye fluorescence; AID 488924; membrane potential signal change, % at 10 µM; shares compounds with TRPC6 inhibitor; 2,400 tested, 51% active;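 active = membrane potential signal moves up or down beyond 5 SD from buffer-only wells, on both duplicate plates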
HEK293 MPD ctr 2 – second counter-screen for TRPC6 modulators: effect in parental HEK293 cells; shares compounds with TRPC6 inhibitor; membrane potential dye fluorescence; after compound, maximal acetylcholine stimulation; inhibition, % at 10 µM; 2,400 tested, 14% active; AID 488926;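 active = membrane potential signal drops by more than 5 SD from the mean control signal, in both duplicate plates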;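 note: plate controls were acetylcholine ECmax control wells for no effect and buffer only wells for full effect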
TRPC4 ctr mod – tests whether TRPC6 modulators also affect mouse TRPC4; shares compounds with TRPC6 inhibitor; HEK293 TRPC4/mu-opioid, membrane potential fluorescence; 2,400 tested, 69% active; percent change from control (negative = decrease, positive = increase), % at 10 µM;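 active = membrane potential signal moved up or down beyond 5 SD of buffer control wells, in both duplicate plates, actives on both sides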;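 note: plate controls were assay buffer wells for no effect and DAMGO maximal-effect wells for full effect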
TRPC4 ctr inh 2 – mouse TRPC4 off-target activity of TRPC6 modulators, second screen. 2,400 tested, 55% active. inhibition, % at 10 µM. HEK293 TRPC4/mu-opioid, membrane potential dye fluorescence; stimulated with maximal-effect DAMGO. shares compounds with TRPC6 inhibitor;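 active = drop in membrane potential signal beyond 5 SD of the control wells in both duplicate plates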;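 note: TRPC4 counter screen for TRPC6 hits run under conditions tuned for TRPC6 not TRPC4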
TRPC6 block conf – confirmation of mouse TRPC6 inhibitors; shares compounds with TRPC6 inhibitor; HEK293-TRPC6, membrane potential dye, ACh-evoked depolarization; inhibition, % at 10 µM; 3,300 tested, 43% active; AID 488960;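 active = fluorescence ratio falls more than 5 SD below the full-stimulation control mean, in both duplicate runs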;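 note: integrated fluorescence ratio of peak minus minimum over baseline after agonist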
TRPC6 act confirm – mouse TRPC6 activator confirmation. shares compounds with TRPC6 inhibitor. HEK293-TRPC6 membrane potential dye fluorescence, FDSS. activation, % at 10 µM. 2,800 tested, 11% active. AID 488961;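 active = ratio signal rise beyond 5 SD above unstimulated control wells' mean, seen in both duplicate runs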;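 note: plate controls were buffer EC0 wells for no effect and acetylcholine ECmax response for full effect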
Starred values were filed as active, the others as inactive.

For CNCCCOc1ccc(Cl)cc1C(C)(C)C the results were Kir21 inh -9.6, TRPC4 inh inactive, TRPC6 inhibitor -6*, TRPC4 potent 50*, TRPC4 act inactive, TRPC6 act inactive, HEK293 MPD ctr inactive, HEK293 MPD ctr 2 inactive, TRPC4 ctr mod inactive, TRPC4 ctr inh 2 inactive, TRPC6 block conf inactive and TRPC6 act confirm inactive.
COc1ccc(C2c3c(ncn(CCN4CCOCC4)c3=N)Oc3ccc4ccccc4c32)cc1OC (stereo not drawn) was read as Kir21 inh -0.05, TRPC4 inh inactive, TRPC6 inhibitor -5.1*, TRPC4 potent inactive, TRPC4 act inactive, TRPC6 act inactive, HEK293 MPD ctr 204%*, HEK293 MPD ctr 2 inactive, TRPC4 ctr mod 34%*, TRPC4 ctr inh 2 40%* and TRPC6 block conf inactive.
O=C(CN(Cc1ccc(Cl)cc1)S(=O)(=O)c1ccccc1)NCC1CCCO1 (stereo not drawn) was read as Kir21 inh -1.3, TRPC4 inh inactive, TRPC6 inhibitor inactive, TRPC4 potent inactive, TRPC4 act inactive and TRPC6 act inactive.
Screening COc1ccc(Cn2ccnc2SCC(=O)Nc2ccccc2F)cc1 returned Kir21 inh 0.01, TRPC4 inh inactive, TRPC6 inhibitor inactive, TRPC4 potent inactive, TRPC4 act inactive and TRPC6 act inactive.
`Cc1ccc2c(c1)c1c3n2CCN=C3CCC1` gave Kir21 inh -1.6, TRPC4 inh inactive, TRPC6 inhibitor -5*, TRPC4 potent inactive, TRPC4 act inactive, TRPC6 act inactive, HEK293 MPD ctr -171%*, HEK293 MPD ctr 2 inactive, TRPC4 ctr mod -28%*, TRPC4 ctr inh 2 49%*, TRPC6 block conf inactive and TRPC6 act confirm inactive.
`COc1ccc(OCC(=O)NC2CCCN(Cc3ccc(Cl)cc3)C2)cc1` (stereo not drawn) gave Kir21 inh -1.4, TRPC4 inh inactive, TRPC6 inhibitor -6.2*, TRPC4 potent 15*, TRPC4 act inactive, TRPC6 act inactive, HEK293 MPD ctr 116%*, HEK293 MPD ctr 2 inactive, TRPC4 ctr mod 24%*, TRPC4 ctr inh 2 inactive and TRPC6 block conf 50%*.
Screening CC[n+]1c(/C=C(/C)SC)sc2ccccc21 returned Kir21 inh -1.3, TRPC4 inh inactive, TRPC6 inhibitor -7.5*, TRPC4 potent inactive, TRPC4 act inactive, TRPC6 act inactive, HEK293 MPD ctr -275%*, HEK293 MPD ctr 2 82%*, TRPC4 ctr mod -48%*, TRPC4 ctr inh 2 52%*, TRPC6 block conf 67%* and TRPC6 act confirm inactive.
`CCOc1ccc2oc(C(=O)NC3CCN(Cc4ccccc4)CC3)c(C)c2c1` gave Kir21 inh -0.38, TRPC4 inh inactive, TRPC6 inhibitor inactive, TRPC4 potent inactive, TRPC4 act inactive and TRPC6 act inactive.
